Here are results for twelve compounds from ChEMBL document CHEMBL3596113, “Callyaerins from the Marine Sponge Callyspongia aerizusa: Cyclic Peptides with Antitubercular Activity” (J Nat Prod, 2015).

One data set relates to MRC5. Description: (§1) Cytotoxicity against human MRC5 cells assessed as cell growth inhibition after 48 hrs by resazurin dye reduction method. The following applies: Homo sapiens, MRC5, 48 h. The class given is cell-based. Summed up:
(§2)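 THP-1 human monocytic cells were grown in RPMI 1640 with 10% FBS, and MRC-5 fetal lung fibroblasts in DMEM with 10% FBS, at 37 °C in humidified 5% CO2. About 5 × 10^4 cells per well were exposed to compounds for 48 h, then to resazurin for about 3 h more. Fluorescence was read at ex 540/em 590 nm. Growth was set against uninoculated (0%) and untreated (100%) controls, and IC50 was taken as the concentration giving 50% growth inhibition.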

Another data set relates to THP-1. Put plainly: (§3) Cytotoxicity against human THP1 cells assessed as cell growth inhibition after 48 hrs by resazurin dye reduction method. The following applies: Homo sapiens, THP-1, 48 h. Format: cell-based. Summed up:
as §2

Data set [1] relates to Mycobacterium tuberculosis. Description: Antitubercular activity against Mycobacterium tuberculosis after 6 days by resazurin dye reduction method. The class given is functional. The conditions noted are these: 144 h; for MIC: read-out: MIC100. The gist of the method: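 M. tuberculosis grown aerobically at 37 °C in Middlebrook 7H9 with 0.5% glycerol, 0.05% Tyloxapol, 10% ADS enrichment; log-phase cultures (OD600 ~1) seeded at 1 × 10^5 cells/well, exposed to test substances 6 days. Resazurin added ~8 h, then formalin fixation (5% final); fluorescence ex 540/em 590 nm. Growth relative to rifampicin (0%) and DMSO (100%) controls; MIC90 = 90% growth inhibition.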

The nature of data set [2]: as §1. The class given is cell-based. The conditions noted are these: human, MRC5 cells. Summed up: as §2
The nature of data set [3]: as §3. The class given is cell-based, THP-1. The following applies: human, THP-1 cells. Summed up:
as §2

Structures are written as SMILES. ≈ marks a conversion by molar mass, not a printed value. Bounds are passed on as bounds.

Regarding `CC[C@H](C)[C@H](NC(=O)[C@H](Cc1ccccc1)NC(=O)[C@H](CC(C)C)NC(=O)[C@@H]1CCCN1C(=O)/C1=C\N[C@@H](C(C)C)C(=O)N2CCC[C@H]2C(=O)N[C@@H](C(C)C)C(=O)N[C@@H](Cc2ccccc2)C(=O)N2CCC[C@H]2C(=O)N1)C(=O)O` [CALLYAERIN F], the IC50 with MRC5 and in the data set on THP-1 was over 10 µM each time. For the same compound, the MIC90 in data set [1] was 50 µM (≈ 54.8 µg/mL).
As for `CO[C@H]1/C=C/O[C@@]2(C)Oc3c(C)c(O)c4c(O)c(c(/C=N/N5CCN(C)CC5)c(O)c4c3C2=O)NC(=O)/C(C)=C\C=C\[C@H](C)[C@H](O)[C@@H](C)[C@@H](O)[C@@H](C)[C@H](OC(C)=O)[C@@H]1C` [RIFAMPIN], the IC50 in the data set on MRC5 and in the data set with THP-1 was over 100 µM in each case. The IC90 at 48 h in data set [2] and in data set [3] was over 100 µM each time. The compound further came in with an MIC90 in data set [1] of under 0.1 µM. Besides, the MIC in data set [1] was determined as 0.5 µM (≈ 0.411 µg/mL).
For `CC[C@@H](C)[C@@H]1NC(=O)[C@H]([C@@H](C)CC)NC(=O)[C@@H]2C[C@@H](O)CN2C(=O)[C@H]([C@H](C)CC)N/C=C(\C(=O)N2CCC[C@H]2C(=O)N[C@H](C(=O)N[C@H](C(=O)O)[C@@H](C)CC)[C@@H](C)CC)NC(=O)[C@H](CC(C)C)NC(=O)[C@@H]2CCCN2C(=O)[C@@H]2CCCN2C(=O)[C@H](CC(C)C)NC1=O` [CALLYAERIN B], the IC50 with MRC5 amounted to 2 µM; in the data set with THP-1, 5 µM. In addition, the IC90 at 48 h was determined as 6 µM in data set [2] and 30 µM in data set [3]. The compound further had an MIC90 in data set [1] of 5 µM (≈ 6.41 µg/mL). Further, the MIC in data set [1] is 10 µM (≈ 12.8 µg/mL).
In the case of `CC[C@H](C)[C@H](NC(=O)[C@@H](NC(=O)[C@@H]1CCCN1C(=O)/C1=C/N[C@@H](CC(C)C)C(=O)N2CCC[C@H]2C(=O)N[C@@H](Cc2ccccc2)C(=O)N[C@@H](Cc2ccccc2)C(=O)N2CCC[C@H]2C(=O)N2CCC[C@H]2C(=O)N[C@@H](C(C)C)C(=O)N1)[C@@H](C)CC)C(=O)NCC(=O)O` [CALLYAERIN E], the IC50 in the data set with MRC5 and with THP-1 was over 10 µM in each case. In addition, in data set [1], the MIC90 is 100 µM (≈ 126 µg/mL).
For the compound `NNC(=O)c1ccncc1` [ISONIAZID], in data set [1], the MIC90 came out at 0.625 µM (≈ 0.0857 µg/mL) and the MIC turned out to be 1.25 µM (≈ 0.171 µg/mL).
For the compound `CC[C@@H](C)[C@@H]1NC(=O)[C@H](C(C)C)NC(=O)[C@@H]2C[C@@H](O)CN2C(=O)[C@H]([C@@H](C)CC)N/C=C(\C(=O)N2CCC[C@H]2C(=O)N[C@H](C(=O)N[C@@H](Cc2ccccc2)C(=O)NCC(N)=O)[C@@H](C)CC)NC(=O)[C@H](CC(C)C)NC(=O)[C@@H]2CCCN2C(=O)[C@@H]2CCCN2C(=O)[C@H](CC(C)C)NC1=O` [CALLYAERIN A], the IC50 in the data set with MRC5 came out at 20 µM; in the data set on THP-1 it was 30 µM. Moreover, the IC90 at 48 h in data set [2] was found to be 40 µM; in data set [3], 50 µM. For the same compound, the MIC90 in data set [1] stood at 2 µM (≈ 2.72 µg/mL). Moreover, the MIC in data set [1] is 6 µM (≈ 8.15 µg/mL).
Take `CC[C@H](C)[C@@H]1NC(=O)[C@H](CCC(=O)O)NC(=O)[C@@H]2C[C@@H](O)CN2C(=O)[C@H]([C@@H](C)CC)N/C=C(/C(=O)N2CCC[C@H]2C(=O)N[C@@H](CC(C)C)C(=O)N[C@@H](Cc2ccccc2)C(N)=O)NC(=O)[C@H](CC(C)C)NC(=O)[C@@H]2CCCN2C(=O)[C@@H]2CCCN2C(=O)[C@H](C(C)C)NC1=O`: the IC50 with MRC5 and in the data set on THP-1 was over 10 µM in each case. For the same compound, in data set [1], the MIC90 is over 100 µM.
In the case of `CC[C@H](C)[C@H](NC(=O)[C@H](Cc1ccccc1)NC(=O)[C@@H]1CCCN1C(=O)/C1=C/N[C@@H](Cc2ccccc2)C(=O)N2CCC[C@H]2C(=O)N[C@@H](Cc2ccccc2)C(=O)NCC(=O)N[C@@H](CC(C)C)C(=O)N2CCC[C@H]2C(=O)N2CCC[C@H]2C(=O)N[C@@H](Cc2ccccc2)C(=O)N1)C(=O)N[C@@H](CC(=O)O)C(=O)O`, the IC50 in the data set with MRC5 and in the data set on THP-1 was over 10 µM throughout. The compound also came in with an MIC90 in data set [1] of over 100 µM.
Consider `CC[C@H](C)[C@H](NC(=O)[C@@H](NC(=O)[C@@H]1CCCN1C(=O)/C1=C/N[C@@H](Cc2ccccc2)C(=O)N2CCC[C@H]2C(=O)N[C@@H](CC(C)C)C(=O)N[C@@H](Cc2ccccc2)C(=O)N2CCC[C@H]2C(=O)N2CCC[C@H]2C(=O)N[C@@H](C(C)C)C(=O)N1)[C@@H](C)CC)C(=O)NCC(N)=O`, for which the IC50 in the data set on MRC5 and in the data set on THP-1 was over 10 µM each time. In data set [1], this compound had an MIC90 of over 100 µM.
For the compound `CC(C)C[C@H](NC(=O)[C@@H]1CCCN1C(=O)/C1=C/N[C@@H](CC(C)C)C(=O)N2CCC[C@H]2C(=O)N[C@@H](Cc2ccccc2)C(=O)N[C@@H](Cc2ccccc2)C(=O)N2CCC[C@H]2C(=O)N2CCC[C@H]2C(=O)N[C@@H](C(C)C)C(=O)N1)C(=O)N[C@@H](Cc1ccccc1)C(=O)NCC(N)=O`, the IC50 in the data set with MRC5 and with THP-1 was over 10 µM throughout. This compound gave an MIC90 in data set [1] of over 100 µM.
As for `COC1NC(=O)N/C1=C\[C@@H]1N/C=C(/C(=O)N2CCC[C@H]2C(=O)N[C@@H](CC(C)C)C(=O)N[C@@H](Cc2ccccc2)C(=O)NCC(N)=O)NC(=O)[C@H](C(C)C)NC(=O)[C@@H]2CCCN2C(=O)[C@@H]2CCCN2C(=O)[C@H](CC(C)C)NC(=O)[C@H](CC(C)C)NC(=O)[C@@H]2C[C@@H](O)CN2C1=O` (stereo partly drawn), the IC50 in the data set with MRC5 and in the data set on THP-1 was over 10 µM in each case. The same compound had an MIC90 in data set [1] of over 100 µM.
As for `CC[C@@H](CO)NCCN[C@@H](CC)CO` [ETHAMBUTOL], in data set [1], the MIC90 stood at 1.25 µM (≈ 0.255 µg/mL) and the MIC stood at 5 µM (≈ 1.02 µg/mL).
